Source: ChEMBL document CHEMBL1147980, “Nicotinic acid receptor agonists differentially activate downstream effectors” (J Biol Chem, 2007)
Active and inactive are the calls of the source. The rule behind the calls is not given here.

Legend:
Mus musculus [1] = assay: Induction of flushing response in ip dosed C57/BL6 mouse; format: organism-based, C57Bl/6; conditions: in vivo
In short: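 Male C57Bl/6 mice, 8-10 weeks, anesthetized with Nembutal i.p. (80 mg/10 ml/kg). Laser Doppler perfusion imaging centred on the ventral right ear. After a 3 min baseline, vehicle or agonist is given i.p. (5 ml/kg) and readings continue about 15 min. Output is % change from pre-injection baseline, 3-26 animals per group.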

Rattus norvegicus = assay: Reduction of free fatty acid level in po dosed Sprague-Dawley rat plasma relative to baseline; format: functional; set-up: scale not given: the % may be the effect or the level left
In short: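 Male Sprague-Dawley rats, 7-10 weeks (~350 g), jugular vein cannulated, fasted 16 hr. Baseline blood drawn, then oral vehicle (PBS, 5% HPBCD or 0.5% methylcellulose) or drug at 2 ml/kg. Blood sampled via cannula at set times; serum NEFA assayed by NEFA-C kit, A550. Expressed as % baseline FFA, four or more independent experiments.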

Mus musculus [2] = assay: Reduction of free fatty acid level in ip dosed C57/BL6 mouse plasma after 10 mins; format: functional, organism-based; conditions: C57Bl/6
In short: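 Male C57Bl/6 mice, 8-10 weeks (~25 g), fasted 16 hr, dosed i.p. with compound in PBS or PBS vehicle (5 ml/kg). Killed after 10 min; cardiac blood taken and serum obtained by centrifugation at 4°C. NEFA measured colorimetrically with the NEFA-C two-reagent kit, 37°C incubations, A550. Three or more experiments in triplicate; one-way ANOVA with Bonferroni.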

Adipocyte = assay: Inhibition of isoproterenol-induced lipolysis in human subcutaneous adipocytes after 5 hrs
Mus musculus [3] = assay: Inhibition of nicotinic acid induced flushing response in ip dosed C57/BL6 mouse; format: functional, organism-based; conditions: C57Bl/6
In short: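 Laser Doppler ear flushing in anesthetized male C57Bl/6 mice. Vehicle or competing agonist is given i.p. together with Nembutal, 10 min before baseline. After a 3 min baseline, nicotinic acid 30 mg/kg i.p. is injected. Response is % change from pre-nicotinic acid baseline, 5 or 11 animals per group.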

`O=C(O)c1cc(Cc2cccc(Cl)c2)[nH]n1` was tested, and the Activity (Mus musculus [1]) was “Non-toxic”.
`CC(C)c1cc(C(=O)O)n[nH]1` was tested, and the Activity (Rattus norvegicus) was 75%, the Activity (Mus musculus [2]) was “Dose-dependent effect” and the Activity (Mus musculus [1]) was “Non-toxic”.
`O=C(O)c1cccnc1` [NIACIN] was tested, and the EC50 (Adipocyte) was 0.9 µM and the Activity (Mus musculus [1]) was “Toxic”.
With `Cc1cc(C(=O)O)n[nH]1` the Activity (Rattus norvegicus) was 75%, the EC50 (Adipocyte) was 1.4 µM and the Activity (Mus musculus [2]) was “Dose-dependent effect”. For the same compound, the Activity (Mus musculus [1]) was “Toxic”.
With `O=C(O)c1cc(Cc2cccc(F)c2)[nH]n1` the Activity (Rattus norvegicus) was 75%, the EC50 (Adipocyte) was 32.6 µM and the Activity (Mus musculus [2]) was “Dose-dependent effect”. For the same compound, the Activity (Mus musculus [1]) was “Non-toxic”.
In the case of `O=C(O)c1cc(Cc2cccc(Br)c2)[nH]n1`, the Activity (Rattus norvegicus) is reported as 75%, the EC50 (Adipocyte) is reported as 103 µM and the Activity (Mus musculus [2]) is reported as “Dose-dependent effect”. For the same compound, the Activity (Mus musculus [1]) was “Non-toxic”.
In the case of `Cc1cc(C(=O)O)on1`, the Activity (Rattus norvegicus) is reported as 75%, the EC50 (Adipocyte) is reported as 5.3 µM and the Activity (Mus musculus [1]) is reported as “Toxic”.
In the case of `O=C(O)c1cc(Cc2cccc(Cl)c2)n[nH]1`, the Activity (Rattus norvegicus) is reported as 75%, the EC50 (Adipocyte) is reported as 72.5 µM and the Activity (Mus musculus [3]) is reported as “Active”. The Activity (Mus musculus [2]) was “Dose-dependent effect”.
